The structures appear in SMILES notation. Activity calls are given as the source filed them. No cut-off for these calls is given here.

For one assay, the species on record is Xenopus laevis. Put plainly: Induction of cleavage arrest in embryonic cells of Xenopus laevis stage 8 blastulae after 20 hrs by animal cap assay. In kind it is functional, cell-based. In outline:
(§1)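 Single inner-surface cells taken from animal caps of X. laevis stage 8 blastulae, freed in Ca/Mg-free medium (50 mM phosphate, 35 mM NaCl, 1 mM KCl, pH 7.0). Two or three cells per well in NAM/2 with 2 mg/mL γ-globulin, non-nutritive. Test concentrations 0.1, 0.5, 2, 10, 50 and 200 µg/mL. Cultured 20 h at 25 °C. Read-out: percentage of cells with cleavage arrest.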
As to `C=C1[C@H](OC(C)=O)[C@@H](OC(=O)c2ccccc2)[C@@H](OC(C)=O)C(C)(C)[C@H]2O[C@](O)([C@H](C)C2=O)[C@@]2(OC(C)=O)C[C@H](C)[C@H](OC(C)=O)[C@@H]2[C@H]1OC(C)=O`, the outcome was inactive.

With `C=C1[C@H](OC(=O)c2ccccc2)[C@H]2[C@@H](OC(C)=O)[C@](C)(O)[C@H](OC(C)=O)[C@]2(O)C(=O)[C@@H](C)[C@H]2O[C@@H]2C(C)(C)C(=O)[C@H](O)[C@H]1OC(=O)c1ccccc1`, the result was inactive.

System in a further assay: not listed separately
Put plainly: Induction of cleavage arrest in embryonic cells of Xenopus laevis stage 8 blastulae at 0.5 ug/mL after 20 hrs by animal cap assay. The class given is functional. In outline: as §1
Consider `CCCCC/C=C\C=C\C(=O)O[C@H]1C(C)=C[C@]23C(=O)[C@@H](C=C(CO)[C@@H](O)[C@]12O)[C@H]1[C@@H](C[C@H]3C)C1(C)C`, for which the Activity is reported as >75%.

For `CCCCC/C=C\C=C\C(=O)O[C@H]1C(C)=C[C@]23C(=O)[C@@H](C=C(COC(C)=O)[C@@H](O)[C@]12O)[C@H]1[C@@H](C[C@H]3C)C1(C)C`, the Activity was >75%. With `CCCCC/C=C\C=C\C(=O)O[C@H]1C(C)=C[C@]23C(=O)[C@@H](C=C(CO)[C@@H](OC(C)=O)[C@]12O)[C@H]1[C@@H](C[C@H]3C)C1(C)C`, the Activity is recorded as >75%.

With `CCCCC/C=C/C=C/C(=O)O[C@H]1C(C)=C[C@]23C(=O)[C@@H](C=C(CO)[C@@H](O)[C@]12O)[C@H]1[C@@H](C[C@H]3C)C1(C)C`, the Activity was >75%. Still for that read-out and setting: the same measure for `CCCCC/C=C/C=C/C(=O)O[C@H]1C(C)=C[C@]23C(=O)[C@@H](C=C(COC(C)=O)[C@@H](O)[C@]12O)[C@H]1[C@@H](C[C@H]3C)C1(C)C`: >75%; for `CCCCCCCCCC(=O)OCC1=C[C@@H]2C(=O)[C@]3(C=C(C)[C@H](O)[C@@]3(O)[C@@H]1O)[C@H](C)C[C@@H]1[C@H]2C1(C)C`: >75%.

On to `CCCCC/C=C\C=C\C(=O)OCC1=C[C@@H]2C(=O)[C@]3(C=C(C)[C@H](O)[C@@]3(O)[C@@H]1O)[C@H](C)C[C@@H]1[C@H]2C1(C)C`, for which the Activity is on record as >75%.

As for `CCCCC/C=C/C=C/C(=O)OCC1=C[C@@H]2C(=O)[C@]3(C=C(C)[C@H](O)[C@@]3(O)[C@@H]1O)[C@H](C)C[C@@H]1[C@H]2C1(C)C`, the Activity is recorded as >75%. On to `CCCCC/C=C/C=C/C(=O)O[C@@H]1C(CO)=C[C@@H]2C(=O)[C@]3(C=C(C)[C@H](O)[C@@]13O)[C@H](C)C[C@@H]1[C@H]2C1(C)C`, for which the Activity is >75%.

The record behind these values is ChEMBL document CHEMBL1150627, “Diterpenes from the roots of Euphorbia kansui and their in vitro effects on the cell division of Xenopus” (2002).
